Measured values from PMC3870591 (Human immunology, 2013).
Marks after values point to notes of the source that are not given here.

Experiments:
DRB1*03:01 = DRB1*03:01 (Homo sapiens, UniProt P01903+P01911, A100K/A102G/A103R/A169T/F55Y/I96L/K41T/L162R/M171V/P40S/Q125H/Q178H/Q39Y/R42S/S66N/T106N/T262R/W38E/Y61H); assay: REVEAL MHC-peptide binding assay; conditions: HLA DRB1*03:01; percentage of signal of positive control peptide
Summary of the method: (§1)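 Overlapping 15-mer peptides (3-residue offset) spanning brown shrimp tropomyosin (Q3Y8M6) were tested in the REVEAL assay. It detects peptide-stabilised, natively folded MHC class II complexes via a labeled antibody. Scores at 0 and 24 h are expressed as % of signal from an allele-specific known T-cell epitope positive control. An intermediate-affinity control peptide verified assay performance. A score of ≥10% counted as a good binder.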

DQA1*05:01; DQB1*02:01 = DQA1*05:01; DQB1*02:01 (Homo sapiens, UniProt P01909+P01920, A45G/A70V/D89A/E106A/E77G/E98D/H199R/L107V/N214S/P84L/P87L/T103K/T109R/T172A/T60S/V78E/V99I/Y58L/Y62S/Y69I/Y79F); assay: REVEAL MHC-peptide binding assay; conditions: HLA DQB1*02:01; percentage of signal of positive control peptide
Summary of the method: as §1

DRB1*04:01 = DRB1*04:01 (Homo sapiens, UniProt P01903+P01911, A100K/A169T/F76Y/I96L/K127E/L162R/M171V/N62H/P40V/Q125Y/R42H/S133A/S149N/S66Y/V115G/V209L/W38E); assay: REVEAL MHC-peptide binding assay; conditions: HLA DRB1*04:01; percentage of signal of positive control peptide
Summary of the method: as §1

MHC class II alleles = assay: REVEAL MHC-peptide binding assay; design: species or system human; conditions: % of the positive control; allele not given
Summary of the method: as §1

DQA1*01:01; DQB1*05:01 = DQA1*01:01; DQB1*05:01 (Homo sapiens, UniProt P01909+P01920, A157S/A45G/A70V/C70R/D89V/E106S/E118A/E183D/E77G/F83G/G63E/H151Q/H199R/H252R/H253Q/I129T/I235V/I88M/INS77G/K197Q/L107V/L117V/L119Y/L178F/L71W/L74F/L85Q/L91A/L98M/M46L/N214S/P87R/Q116E/Q256R/Q57E/Q76K/R102G/R240Q/R75S/R78G/S102Y/S185I/S41F/S97I/T103A/T109R/T121G/T122I/T172A/T86R/V148I/V68A/V73E/Y34C/Y58G/Y62H); assay: REVEAL MHC-peptide binding assay; conditions: HLA DQB1*05:01; percentage of signal of positive control peptide
Summary of the method: as §1

DRB1*07:01 = DRB1*07:01 (Homo sapiens, UniProt P01903+P01911, A100R/A102G/A103Q/D57E/D86V/E43K/F76Y/K127E/L162R/M171V/P40G/Q125H/Q99D/R33Q/R42Y/R54Q/S133A/S66F/T210M/V115G/Y107V/Y59L/Y89S); assay: REVEAL MHC-peptide binding assay; conditions: HLA DRB1*07:01; percentage of signal of positive control peptide
Summary of the method: as §1

DRB1*10:01 = DRB1*10:01 (Homo sapiens, UniProt P01903+P01911, A100R/A169T/D57E/F55L/F60V/F69Y/F76Y/I96L/L162R/M171V/P40V/Q260P/Q39E/Q99R/R195Q/R42F/S149N/S66Y/T210M/V115G/V67A/W38E/Y59R/Y61H); assay: REVEAL MHC-peptide binding assay; conditions: HLA DRB1*10:01; percentage of signal of positive control peptide
Summary of the method: as §1

DRB1*11:01 = DRB1*11:01 (Homo sapiens, UniProt P01903+P01911, A100R/A169T/A87E/I96F/K41T/L162R/M171V/P40S/Q125H/Q178H/Q39Y/Q99D/R42S/S66Y/T262R/V115G/W38E); assay: REVEAL MHC-peptide binding assay; conditions: HLA DRB1*11:01; percentage of signal of positive control peptide
Summary of the method: as §1

DRB1*13:01 = DRB1*13:01 (Homo sapiens, UniProt P01903+P01911, A100E/A169T/K41T/L162R/M171V/P40S/Q125H/Q178H/Q39Y/Q99D/R42S/S66N/T262R/W38E/Y61H); assay: REVEAL MHC-peptide binding assay; conditions: HLA DRB1*13:01; percentage of signal of positive control peptide
Summary of the method: as §1

DRB1*09:01 = DRB1*09:01 (Homo sapiens, UniProt P01903+P01911, A100R/A103E/D57H/D86V/F55Y/F60I/F76Y/I96F/K127E/L162R/M171V/P40D/Q125H/Q99R/R33Q/R42F/S133A/S66N/T210M/V115G/W38K/Y107V/Y59G/Y89S); assay: REVEAL MHC-peptide binding assay; conditions: HLA DRB1*09:01; percentage of signal of positive control peptide
Summary of the method: as §1

CD4 T cells = assay: CFSE CD4 T cell proliferation assay; type: cell-based, human
[1] = tested on: Peripheral blood mononuclear cells (PBMC); assay: Tritiated thymidine proliferation assay; type: cell-based, human
DQA1*03:01; DQB1*03:02 = DQA1*03:01; DQB1*03:02 (Homo sapiens, UniProt P01909+P01920, A209T/A45G/C70Q/D89A/DUP78-78/E183D/E77G/F237L/G63E/H199R/I129T/K197E/L178F/L74F/L98V/Q57E/Q76R/S185I/S97I/T217I/T49S/V73L/Y58L); assay: REVEAL MHC-peptide binding assay; conditions: HLA DQB1*03:02; percentage of signal of positive control peptide
Summary of the method: as §1

DRB1*15:01 = DRB1*15:01 (Homo sapiens, UniProt P01903+P01911); assay: REVEAL MHC-peptide binding assay; conditions: HLA DRB1*15:01; percentage of signal of positive control peptide
Summary of the method: as §1

63: tropomyosin-derived 15-mer ESKIVELEEELRVVG [Peptide 63]
Binding score (DRB1*03:01): 29.06%

10: tropomyosin-derived 15-mer QNKEANNRAEKSEEE [Peptide 10]
Binding score (DQA1*05:01; DQB1*02:01): 25.17%

18: tropomyosin-derived 15-mer QLENDLDQVQESLLK [Peptide 18]
Binding score (DRB1*04:01): 9.10 ^a % | Binding score (relative binding affinity) (MHC class II alleles): ≤ 10%

43: tropomyosin-derived 15-mer RKVLENRSLSDEERM [Peptide 43]
Binding score (DQA1*01:01; DQB1*05:01): 7.11 ^a % | Binding score (relative binding affinity) (MHC class II alleles): ≤ 10%

13: tropomyosin-derived 15-mer EKSEEEVHNLQKRMQ [Peptide 13]
Binding score (DRB1*07:01): 26.79%

58: tropomyosin-derived 15-mer VEADLERAEERAETG [Peptide 58]
Binding score (DRB1*10:01): 39.12%

15: tropomyosin-derived 15-mer VHNLQKRMQQLENDL [Peptide 15]
Binding score (DRB1*11:01): 11.01%

57: tropomyosin-derived 15-mer LAMVEADLERAEERA [Peptide 57]
Binding score (DRB1*03:01): 19.46%

66: tropomyosin-derived 15-mer ELRVVGNNLKSLEVS [Peptide 66]
Binding score (DRB1*04:01): 25.05% | Binding score (DQA1*05:01; DQB1*02:01): 24.15%

24: tropomyosin-derived 15-mer QLVEKDKALSNAEGE [Peptide 24]
Binding score (DRB1*04:01): 20.62% | Binding score (DRB1*03:01): 45.59%

5: tropomyosin-derived 15-mer LEKDNAMDRADTLEQ [Peptide 5]
Binding score (DRB1*03:01): 66.31%

29: tropomyosin-derived 15-mer VAALNRRIQLLEEDL [Peptide 29]
Binding score (DRB1*13:01): 19.31% | Binding score (DRB1*11:01): 22.35%

49: tropomyosin-derived 15-mer ENQLKEARFLAEEAD [Peptide 49]
Binding score (DQA1*01:01; DQB1*05:01): 19.65%

3: tropomyosin-derived 15-mer KMQAMKLEKDNAMDR [Peptide 3]
Binding score (DRB1*04:01): 23.52%

76: tropomyosin-derived 15-mer KTLTNKLKAAEARAE [Peptide 76]
Binding score (DRB1*09:01): 89.92% | Binding score (DRB1*10:01): 37.57%

Tetanus Toxoid
CD4 T cell proliferation (CFSE) (CD4 T cells): much greater level of CD4 T cell proliferation | Proliferative T cell response by tritiated-thymidine incorporation [1]: much higher proliferative responses

1: tropomyosin-derived 15-mer MDAIKKKMQAMKLEK [Peptide 1]
Binding score (DQA1*03:01; DQB1*03:02): 35.20% | Binding score (DRB1*15:01): 14.02% | Binding score (DRB1*11:01): 18.74%

36: tropomyosin-derived 15-mer LNTATTKLAEASQAA [Peptide 36]
Binding score (DRB1*04:01): 43.87%

51: tropomyosin-derived 15-mer ARFLAEEADRKYDEV [Peptide 51]
Binding score (DRB1*04:01): 11.06% | Binding score (DRB1*03:01): 15.03%

4: tropomyosin-derived 15-mer AMKLEKDNAMDRADT [Peptide 4]
Binding score (DRB1*03:01): 74.69%

21: tropomyosin-derived 15-mer QESLLKANIQLVEKD [Peptide 21]
Binding score (DRB1*09:01): 8.32 ^a %

7: tropomyosin-derived 15-mer MDRADTLEQQNKEAN [Peptide 7]
Binding score (DRB1*04:01): 22.16%

74: tropomyosin-derived 15-mer AYKEQIKTLTNKLKA [Peptide 74]
Binding score (DQA1*03:01; DQB1*03:02): 19.28% | Binding score (DQA1*01:01; DQB1*05:01): 14.73% | Binding score (DRB1*04:01): 41.94% | Binding score (DRB1*07:01): 74.20% | Binding score (DRB1*11:01): 10.94%

8: tropomyosin-derived 15-mer ADTLEQQNKEANNRA [Peptide 8]
Binding score (DQA1*05:01; DQB1*02:01): 20.74%

54: tropomyosin-derived 15-mer RKYDEVARKLAMVEA [Peptide 54]
Binding score (DQA1*03:01; DQB1*03:02): 7.98 ^a %

53: tropomyosin-derived 15-mer EADRKYDEVARKLAM [Peptide 53]
Binding score (DRB1*11:01): 13.67%

80: tropomyosin-derived 15-mer RAEFAERSVQKLQKE [Peptide 80]
Binding score (DQA1*01:01; DQB1*05:01): 9.26 ^a % | Binding score (relative binding affinity) (MHC class II alleles): ≤ 10%

34: tropomyosin-derived 15-mer ERSEERLNTATTKLA [Peptide 34]
Binding score (DQA1*01:01; DQB1*05:01): 22.67%

2: tropomyosin-derived 15-mer IKKKMQAMKLEKDNA [Peptide 2]
Binding score (DQA1*01:01; DQB1*05:01): 13.94% | Binding score (DRB1*13:01): 26.06%
